Test [1] addresses T1, purified recombinant rat MGL (Rattus norvegicus, UniProt Q8R431).
T1 sequence (Q8R431 1-303): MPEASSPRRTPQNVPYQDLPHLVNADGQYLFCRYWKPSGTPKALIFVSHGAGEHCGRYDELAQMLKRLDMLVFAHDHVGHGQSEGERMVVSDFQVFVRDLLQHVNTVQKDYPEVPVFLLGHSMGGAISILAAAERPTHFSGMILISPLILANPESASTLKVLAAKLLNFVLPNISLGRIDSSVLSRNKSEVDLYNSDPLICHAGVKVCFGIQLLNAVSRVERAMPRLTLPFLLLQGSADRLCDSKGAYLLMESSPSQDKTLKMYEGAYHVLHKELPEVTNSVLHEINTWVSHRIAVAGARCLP
Briefly: Inhibition of purified recombinant MGL. The format is biochemical.

The subject of test [2] is primary cultures of rat cortical neurons. Briefly: 2-AG and PEA levels in primary cultures of rat cortical neurons. The class given is cell-based.
The next test has as its target T2, MGL C201G mutant (Rattus norvegicus, UniProt Q8R431, C201G).
T2 sequence (Q8R431 1-303 C201G): T1 sequence (Q8R431 1-303) with C201G
Briefly: Inhibition of MGL C201G mutant in HeLa cell extracts. The format is biochemical.

The target in a further test is T3, MGL Cys32 mutant (Rattus norvegicus, UniProt Q8R431, C32G).
T3 sequence (Q8R431 1-303 C32G): T1 sequence (Q8R431 1-303) with C32G
Description: Inhibition of MGL Cys32 mutant. The settings on record: data not shown. The class given is biochemical.

Another test concerns the target T4, rat brain FAAH (Rattus norvegicus, UniProt P97612).
T4 sequence (P97612 1-579): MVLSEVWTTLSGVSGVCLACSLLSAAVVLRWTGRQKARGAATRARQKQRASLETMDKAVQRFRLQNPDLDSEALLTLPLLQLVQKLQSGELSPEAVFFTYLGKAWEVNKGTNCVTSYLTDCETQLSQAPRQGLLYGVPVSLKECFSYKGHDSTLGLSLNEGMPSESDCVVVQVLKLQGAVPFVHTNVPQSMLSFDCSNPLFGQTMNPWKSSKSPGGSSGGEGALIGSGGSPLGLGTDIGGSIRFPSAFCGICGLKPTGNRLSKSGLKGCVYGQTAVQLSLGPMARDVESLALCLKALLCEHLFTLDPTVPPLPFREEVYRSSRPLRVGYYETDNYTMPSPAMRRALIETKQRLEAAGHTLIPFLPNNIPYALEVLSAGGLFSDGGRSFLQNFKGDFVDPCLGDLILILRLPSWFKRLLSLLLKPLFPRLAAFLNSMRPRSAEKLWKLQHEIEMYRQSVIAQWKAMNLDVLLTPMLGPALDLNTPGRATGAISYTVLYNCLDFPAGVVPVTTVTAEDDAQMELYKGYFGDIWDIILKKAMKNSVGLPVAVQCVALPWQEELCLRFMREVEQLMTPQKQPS
Briefly: FAAH activity in rat brain homogenates. The format is biochemical. The conditions noted are these: in vitro, Table S1.

For test [3], the system named is rat brain diacylglycerol lipase. Description: DGL activity in rat brain homogenates. The class given is biochemical. The conditions noted are these: in vitro, Table S1.
Another test addresses purified MGL (Rattus norvegicus, UniProt Q8R431). The format is biochemical.
In test [4] the target is T5, non-purified HeLa MGL (wild-type) (Rattus norvegicus, UniProt Q8R431).
T5 sequence (Q8R431 1-303): T1 sequence (Q8R431 1-303)
Briefly: Inhibition of non-purified MGL. The format is biochemical.

The target of a further test is T6, rat ABHD6 (Rattus norvegicus, UniProt Q5XI64).
T6 sequence (Q5XI64 1-337): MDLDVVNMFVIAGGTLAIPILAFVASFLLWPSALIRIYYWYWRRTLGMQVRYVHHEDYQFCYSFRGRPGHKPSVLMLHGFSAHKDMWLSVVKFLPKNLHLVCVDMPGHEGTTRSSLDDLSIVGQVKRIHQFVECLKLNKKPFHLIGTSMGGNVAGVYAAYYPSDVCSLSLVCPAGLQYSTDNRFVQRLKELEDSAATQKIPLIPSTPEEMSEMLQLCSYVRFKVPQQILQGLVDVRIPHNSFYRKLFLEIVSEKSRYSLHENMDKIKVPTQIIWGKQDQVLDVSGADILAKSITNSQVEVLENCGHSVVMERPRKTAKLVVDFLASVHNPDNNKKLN
Description: ABHD6 activity assay. The class given is biochemical.

The next test concerns the target T7, MGL C208G mutant (Rattus norvegicus, UniProt Q8R431, C208G).
T7 sequence (Q8R431 1-303 C208G): T1 sequence (Q8R431 1-303) with C208G
Briefly: Inhibition of MGL C208G mutant in HeLa cell extracts. The format is biochemical.

Test [5] deals with T8, rat recombinant N-acylethanolamide acid amidase (Rattus norvegicus, UniProt Q5KTC7).
T8 sequence (Q5KTC7 131-362 limits assumed): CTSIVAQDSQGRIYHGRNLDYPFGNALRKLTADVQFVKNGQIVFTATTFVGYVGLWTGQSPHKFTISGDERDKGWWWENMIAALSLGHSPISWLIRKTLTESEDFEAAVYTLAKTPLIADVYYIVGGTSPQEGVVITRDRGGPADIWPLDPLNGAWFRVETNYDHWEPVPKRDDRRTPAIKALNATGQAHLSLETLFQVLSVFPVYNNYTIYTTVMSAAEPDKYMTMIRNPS
T8 sequence (Q5KTC7 34-130 limits assumed): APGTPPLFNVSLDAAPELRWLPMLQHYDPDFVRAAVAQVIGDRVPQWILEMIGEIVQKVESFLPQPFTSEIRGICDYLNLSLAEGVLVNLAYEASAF
Description: NAAA activity assay. The format is biochemical. The conditions noted are these: in vitro, Table S1. The method in brief:
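Rat NAAA (Flag-tagged) from stably transfected HEK293 cells (G418 0.3 mg/ml), prepared by sonication, differential centrifugation, freeze-thaw and 105,000 × g supernatant. 50 μM heptadecenoylethanolamide incubated with 10 μg protein in 50 mM sodium phosphate pH 5.0, 0.1% Triton X-100, 3 mM DTT, 30 min at 37°C. Stopped with cold methanol containing heptadecanoic acid; product (m/z 267) measured by LC/MS SIM.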

The next test addresses T9, non-purified HeLa MGL (Rattus norvegicus, UniProt Q8R431).
T9 sequence (Q8R431 1-303): T1 sequence (Q8R431 1-303)
Briefly: Michaelis-Menten kinetic analysis of the MGL reaction. The format is biochemical. The settings on record: for Vmax of MGL in presence of inhibitor: vehicle 200±20; for Mechanism of MGL inhibition: from rapid dilution and kinetic experiments.

For a further test, the target named is T10, rat ABHD12 (Rattus norvegicus, UniProt Q6AYT7).
T10 sequence (Q6AYT7 1-398): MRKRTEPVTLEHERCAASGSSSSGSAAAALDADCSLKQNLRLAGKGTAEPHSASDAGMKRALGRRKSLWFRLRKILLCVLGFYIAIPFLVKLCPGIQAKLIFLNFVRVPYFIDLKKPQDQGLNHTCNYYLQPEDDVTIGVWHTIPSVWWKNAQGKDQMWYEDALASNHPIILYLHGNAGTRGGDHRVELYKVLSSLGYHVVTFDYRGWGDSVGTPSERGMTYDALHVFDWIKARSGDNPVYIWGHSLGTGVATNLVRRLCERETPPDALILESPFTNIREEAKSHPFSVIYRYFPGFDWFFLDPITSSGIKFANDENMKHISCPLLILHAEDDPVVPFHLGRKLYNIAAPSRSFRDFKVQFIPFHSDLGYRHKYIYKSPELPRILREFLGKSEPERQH
Briefly: ABHD12 activity assay. The format is biochemical. The settings on record: in vitro. The gist of the method: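 Rat full-length ABHD12 (V5-tagged) transiently expressed in HeLa cells, harvested at 48 h, and homogenised in 50 mM Tris-Cl pH 8.0 with 0.32 M sucrose. Modified MGL assay run at pH 7.5 with 3 μg protein per reaction for 30 min at 37°C. Samples extracted; product (m/z 281) quantified by negative-ion ESI LC/MS in SIM mode against heptadecanoic acid standard.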

Where [6] appears, read: IC50, inhibition of non-purified MGL, cell lysates of MGL-transfected HeLa cells.
Where [7] appears, read: IC50, wild-type MGL in HeLa cell extracts, wt control of the mutational analysis.

Numbering of substitutions follows the chain as printed. Where two headings read alike, the source gives them in different places.

The values that follow come from paper PMC3034734 (Chemistry & biology, 2009).

Regarding `Cc1c(O)c(O)cc2c1CC=C1[C@@]2(C)CC[C@@]2(C)[C@@H]3C[C@](C)(C(=O)O)CC[C@]3(C)CC[C@]12C` [Dihydrocelastrol], the half-maximal inhibitory concentration (IC50) in test [1] turned out to be 15000 ± 4000 nM.

As to `CCCCC/C=C\C/C=C\C/C=C\C/C=C\CCCCN1C(=O)C=CC1=O` [N-arachidonylmaleimide, reference compound], in test [2], the “Effect on 2-AG levels” value is on record as “increased” and the “Effect on PEA levels” value is “increased”.

Turning to `CC1=C(O)C(=O)C=C2C1=CC=C1[C@@]2(C)CC[C@@]2(C)[C@@H]3C[C@](C)(C(=O)O)CC[C@]3(C)CC[C@]12C` [Celastrol], the IC50 in [1] is 1600 ± 400 nM.

For the molecule `COC(=O)[C@]1(C)CC[C@]2(C)CC[C@]3(C)C4=CCc5c(cc(O)c(O)c5C)[C@]4(C)CC[C@@]3(C)[C@@H]2C1` [Pristimerol], in [1], the half-inhibitory concentration (IC50) is 4000 ± 500 nM.

As to `COC(=O)[C@]1(C)CC[C@]2(C)CC[C@]3(C)C4=CC=C5C(=CC(=O)C(O)=C5C)[C@]4(C)CC[C@@]3(C)[C@@H]2C1` [Pristimerin], the “Effect of Cys201 mutation on inhibitory potency” value on MGL C201G mutant (C201G vs wt, HeLa cell extracts) was “without affecting the potency”. In addition, the “Effect on PEA levels” value in [2] (1 μM, 30 min) was “not accompanied by any significant changes”. The “Cellular 2-AG concentrations” value in test [2] (1 μM, 30 min, over vehicle-treated neurons) was determined as 1.6±0.1 fold change. Further, the “Effect of Cys32 mutation on activity of inhibitor” value on MGL Cys32 mutant was “did not influence the activity”. Also, at rat brain FAAH, the “Effect on FAAH activity” value is listed as “no significant effect”. Further, in test [3], the “Effect on diacylglycerol lipase activity” value is given as “no significant effect”. The “Time-course of MGL inhibition” value at purified MGL was “almost immediate blockade of MGL activity”. Besides, the IC50 in test [4] (setting [6]) is 398 ± 68 nM; in test [4] (setting [7]), 350 ± 37 nM; against rat ABHD6 it was 98 ± 8 nM; against MGL C208G mutant, 1180 ± 174 nM. Further, in [5], the “Effect on N-acylethanolamide acid amidase activity” value is “no significant effect”. Also, the “Vmax of MGL in presence of inhibitor” value was found to be 174 ± 7 pmol/min/µg at non-purified HeLa MGL (100 nM inhibitor), 104 ± 7 pmol/min/µg on non-purified HeLa MGL (300 nM inhibitor) and 51 ± 18 pmol/min/µg on non-purified HeLa MGL (500 nM inhibitor). At non-purified HeLa MGL, the “Mechanism of MGL inhibition” value is “rapid, reversible and non-competitive”. Besides, on rat ABHD12, the “Effect on ABHD12 activity” value is listed as “did not affect the activity”.

Take `CC(C)=CCC[C@@H](C)[C@@H]1CC[C@]2(C)C3=C(CC[C@@]12C)[C@@]1(C)CC[C@H](O)C(C)(C)[C@@H]1CC3` [euphol]: the half-inhibitory concentration (IC50) on MGL C201G mutant was found to be 2600 ± 200 nM; in test [4] (setting [6]), 882 ± 78 nM; in [4] (setting [7]), 513 ± 9 nM; against rat ABHD6, 9000 ± 1000 nM. In addition, the “Effect on PEA levels” value in test [2] (10 μM, 30 min, data not shown) is on record as “small, non-significant change”. In addition, the “Cellular 2-AG levels” value in [2] (10 μM, 30 min, over vehicle-treated neurons) is on record as 1.2±0.2 fold change. In addition, on MGL Cys32 mutant, the “Effect of Cys32 mutation on activity of inhibitor” value is on record as “did not influence the activity”. For the same molecule, the “Effect of Cys208 replacement on concentration-response curve” value at MGL C208G mutant (C208G vs wt, HeLa cell extracts) is “no effect”. Moreover, the “Mechanism of MGL inhibition” value at non-purified HeLa MGL is “reversible and non-competitive”.

Turning to `CC(=O)Oc1cc2c(c(C)c1OC(C)=O)CC=C1[C@@]2(C)CC[C@@]2(C)C3C[C@](C)(C(=O)O)CC[C@]3(C)CC[C@]12C` (some centres unmarked) [Dihydrocelastryl Diacetate], the IC50 in [1] (read-out: IC50, inhibition of purified recombinant MGL) was 15000 ± 3000 nM.

By IC50 is commonly meant the concentration at which inhibition is half-maximal.
